In ChEMBL document CHEMBL1132303, “Novel pyrimidine and purine derivatives of L-ascorbic acid: synthesis and biological evaluation” (J Med Chem, 1999):

Legend:
HEL [1] = test: Minimum cytotoxic concentration that causes a microscopically detectable alteration of cell morphology in human embryonic lung cells; format: functional, cell-based
How it was run: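 Human embryonic lung cells checked under the microscope. Minimum concentration producing a detectable change in cell morphology.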

HEL [2] = test: The compound was tested for antiviral activity by measuring the concentration required to reduce plaque formation against Varicella zoster TK+OKA strain; format: functional, cell-based; conditions: Homo sapiens
How it was run: (§1)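 Plaque reduction in human embryonic lung cells with 20 PFU virus input. EC50 is the concentration that cuts plaque formation by 50%.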

HEL [3] = test: The compound was tested for antiviral activity by measuring the concentration required to reduce plaque formation against Varicella zoster TK+YS strain; format: functional, cell-based; conditions: Homo sapiens; how it was run: as §1
HEL [4] = test: The compound was tested for antiviral activity by measuring the concentration required to reduce plaque formation against Varicella zoster TK-(deficient) 07/1 strain; format: functional, cell-based; conditions: Homo sapiens; how it was run: as §1
HEL [5] = test: The compound was tested for antiviral activity by measuring the concentration required to reduce plaque formation against Varicella zoster TK-(deficient) YS/R strain; format: functional, cell-based; conditions: Homo sapiens; how it was run: as §1
HEL [6] = test: The compound was tested for cytotoxic concentration required to reduce human embryonic lung cell growth by 50%; format: functional, cell-based
How it was run: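 Human embryonic lung cell growth measured. Value is the concentration reducing cell growth by 50%.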

FM3A = test: The compound was tested for growth inhibitory activity against FM3A/0 tumor cell lines; format: functional, cell-based; conditions: Mus musculus
HEL [7] = test: The compound was tested for antiviral activity by measuring the concentration required to reduce plaque formation against cytomegalo virus Davis strain; format: functional, cell-based; conditions: Homo sapiens; how it was run: as §1
HEp-2 = test: The compound was tested for growth inhibitory activity against Hep2 tumor cell lines; format: functional, cell-based; conditions: Homo sapiens
How it was run: (§2)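 Monolayer cells in DMEM with 10% FBS, 2 mM glutamine, penicillin/streptomycin, 37 °C, 5% CO2, plated at 1.5 × 10^4/mL (HeLa, Hep2, MCF7, MiaPaCa2) or 2 × 10^4/mL (Hef522). MTT read-out, percent growth versus untreated controls. Mean of three parallel samples in three experiments; IC50 reported.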

HeLa = test: The compound was tested for growth inhibitory activity against HeLa tumor cell lines; format: functional, cell-based; conditions: Homo sapiens; how it was run: as §2
L1210 = test: The compound was tested for growth inhibitory activity against L1210/0 tumor cell lines; format: functional, cell-based; conditions: Mus musculus
MCF7 = test: The compound was tested for growth inhibitory activity against MCF-7 tumor cell lines; format: functional, cell-based; conditions: Homo sapiens; how it was run: as §2
MIA PaCa-2 = test: The compound was tested for growth inhibitory activity against MiaPaCa2 tumor cell lines; format: functional, cell-based; conditions: Homo sapiens; how it was run: as §2
MOLT-4 = test: The compound was tested for growth inhibitory activity against Molt4/C8 tumor cell lines; format: functional, cell-based; conditions: Homo sapiens
HEL [8] = test: The compound was tested for antiviral activity by measuring the concentration required to reduce plaque formation against cytomegalo virus AD-169 strain; format: functional, cell-based; conditions: Homo sapiens; how it was run: as §1
CCRF-CEM = test: The compound was tested for growth inhibitory activity against CEM/0 tumor cell lines; format: functional, cell-based; conditions: Homo sapiens
[9] = tested on: Hef522 normal fibroblasts (human); test: The compound was tested for growth inhibitory activity against normal fibroblast (Hef522)

Compound | IC50 (HEL [2]) | IC50 (HEL [3]) | IC50 (HEL [4]) | IC50 (HEL [5]) | IC50 (HEL [7]) | IC50 (HeLa) | IC50 (L1210) | IC50 (MCF7) | IC50 (MIA PaCa-2) | IC50 (MOLT-4) | IC50 (HEL [8]) | IC50 (CCRF-CEM) | MCC (HEL [1]) | IC50 (HEL [6]) | IC50 (FM3A) | IC50 (HEp-2) | IC50 [9]
Nc1nc2c(ncn2COCCO)c(=O)[nH]1 [ACYCLOVIR] | 160 nM | 780 nM | 17 µM | 12000 nM | – | – | – | – | – | – | – | – | > 50 µM | > 100 µM | – | – | –
O=C1O/C(=C\Cn2cnc3c(-n4cccc4)ncnc32)C(OCc2ccccc2)=C1OCc1ccccc1 | 1200 nM | 1500 nM | 2.8 µM | 600 nM | > 0.5 µM | 70 µM | 110 µM | > 100 µM | > 100 µM | 3.9 µM | > 500 nM | 5.8 µM | 20 µM | 4 µM | > 200 µM | > 100 µM | > 100 µM
O=C1O/C(=C\Cn2ccc(=O)[nH]c2=O)C(OCc2ccccc2)=C1OCc1ccccc1 | 3000 nM | 3400 nM | 3.4 µM | 1800 nM | 3.5 µM | 50 µM | 12.9 µM | 20 µM | 30 µM | 4.8 µM | 3500 nM | 13 µM | 20 µM | 5 µM | 17.7 µM | 40 µM | 50 µM
O=C1O/C(=C\Cn2cnc3c(Cl)ncnc32)C(OCc2ccccc2)=C1OCc1ccccc1 | > 5000 nM | > 5000 nM | > 5 µM | > 5000 nM | > 5 µM | 30 µM | 11.6 µM | 40 µM | 60 µM | 14.8 µM | > 5000 nM | 15.9 µM | 20 µM | 8 µM | 16.4 µM | 60 µM | 50 µM
O=C1O/C(=C/Cn2cnc3ncnc(Cl)c32)C(OCc2ccccc2)=C1OCc1ccccc1 | 5000 nM | > 5000 nM | > 5 µM | 3800 nM | > 5 µM | 30 µM | 4.1 µM | > 100 µM | 40 µM | 6.8 µM | > 5000 nM | 4.4 µM | 20 µM | 20 µM | 11.4 µM | 60 µM | 20 µM
Nc1nc2c(ncn2COC(CO)CO)c(=O)[nH]1 [GANCICLOVIR] | – | – | – | – | 5 µM | – | – | – | – | – | 1000 nM | – | > 50 µM | > 50 µM | – | – | –
O=c1[nH]c(=O)n([C@H]2C[C@H](O)[C@@H](CO)O2)cc1/C=C/Br [BRIVUDINE] | 1 nM | 5 nM | > 50 µM | > 50000 nM | – | – | – | – | – | – | – | – | > 50 µM | > 100 µM | – | – | –

Further lines, with some results ahead:

IC50 (HEL [2]) | IC50 (HEL [3]) | IC50 (HEL [4]) | IC50 (HEL [5]) | IC50 (HEL [7]) | IC50 (HeLa) | IC50 (L1210) | IC50 (MCF7) | IC50 (MIA PaCa-2) | IC50 (MOLT-4) | IC50 (HEL [8]) | IC50 (CCRF-CEM) | Compound | MCC (HEL [1]) | IC50 (HEL [6]) | IC50 (FM3A) | IC50 (HEp-2) | IC50 [9]
2600 nM | 3800 nM | 3.5 µM | 2700 nM | 3.5 µM | 40 µM | 5.1 µM | 60 µM | 40 µM | 10.9 µM | 3500 nM | 15.1 µM | O=C1O/C(=C\Cn2cc(F)c(=O)[nH]c2=O)C(OCc2ccccc2)=C1OCc1ccccc1 | 20 µM | 9 µM | 3.4 µM | 20 µM | 40 µM
1300 nM | > 2000 nM | > 2 µM | 1000 nM | > 2 µM | 40 µM | 12.2 µM | 60 µM | 40 µM | 6.1 µM | > 2000 nM | 6 µM | O=C1O/C(=C\Cn2cc(Cl)c(=O)[nH]c2=O)C(OCc2ccccc2)=C1OCc1ccccc1 | 5 µM | 3 µM | 16.9 µM | 20 µM | 30 µM
1300 nM | > 2000 nM | > 2 µM | 1000 nM | > 2 µM | 30 µM | 7.5 µM | 40 µM | 80 µM | 3.9 µM | > 2000 nM | 3.5 µM | O=C1O/C(=C\Cn2cc(Br)c(=O)[nH]c2=O)C(OCc2ccccc2)=C1OCc1ccccc1 | 5 µM | 3 µM | 17.1 µM | 90 µM | 30 µM
1300 nM | 1400 nM | > 2 µM | 1000 nM | > 2 µM | 30 µM | 7.5 µM | 70 µM | 80 µM | 3.9 µM | > 2000 nM | 3.3 µM | O=C1O/C(=C\Cn2cc(I)c(=O)[nH]c2=O)C(OCc2ccccc2)=C1OCc1ccccc1 | 5 µM | 3 µM | 22.6 µM | 10 µM | 40 µM
300 nM | 500 nM | 0.5 µM | 300 nM | 0.4 µM | 20 µM | 2 µM | 40 µM | 30 µM | 0.9 µM | > 500 nM | 1.6 µM | O=C1O/C(=C\Cn2cc(C(F)(F)F)c(=O)[nH]c2=O)C(OCc2ccccc2)=C1OCc1ccccc1 | 2 µM | 1 µM | 3.6 µM | 40 µM | 60 µM
